A short description of series [1]: Inhibition of Streptococcus agalactiae 4755 hyaluronidase at pH 7.4 after 3 hrs by turbidimetric analysis. A digest of the protocol:
(§1)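 Same turbidimetric hyaluronan-lyase assay at pH 7.4 (citrate–phosphate/NaCl): SagHyal4755 2.9 ng, hyaluronan (2 mg/ml stock), BSA, 3.8% DMSO final, 3 h at 37 °C. CTAB (2.5%, in 0.5 M NaOH) precipitation, 20 min at 25 °C, A600. Activity scaled between no-inhibitor and no-enzyme samples.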

The target in series [2] is T1, Hyaluronidase (Bos taurus) (UniProt Q8SQG8+Q5E985). The series is described as follows: Inhibition of bovine testes hyaluronidase at 200 uM after 30 mins at pH 5 by turbidimetric analysis. The series is classed as protein assay.
For series [3], the target named is T1, Hyaluronidase (Bos taurus). The series is described as follows: Inhibition of bovine testes hyaluronidase at 380 uM after 30 mins at pH 5 by turbidimetric analysis. The series is classed as protein assay.
Series [4] deals with T1, Hyaluronidase (Bos taurus). The series is described as follows: Inhibition of bovine testes hyaluronidase at 49 uM after 30 mins at pH 5 by turbidimetric analysis. The series is classed as protein assay.
The target of series [5] is T1, Hyaluronidase (Bos taurus). The series is described as follows: Inhibition of bovine testes hyaluronidase at 4200 uM after 30 mins at pH 5 by turbidimetric analysis. The series is classed as protein assay.
For series [6], the target named is T1, Hyaluronidase (Bos taurus). The series is described as follows: Inhibition of bovine testes hyaluronidase at 460 uM after 30 mins at pH 5 by turbidimetric analysis. The series is classed as protein assay.
For series [7], the target named is T1, Hyaluronidase (Bos taurus). The series is described as follows: Inhibition of bovine testes hyaluronidase at 180 uM after 30 mins at pH 5 by turbidimetric analysis. The series is classed as protein assay.
Series [8] has as its target T1, Hyaluronidase (Bos taurus). The series is described as follows: Inhibition of bovine testes hyaluronidase at 190 uM after 30 mins at pH 5 by turbidimetric analysis. The series is classed as protein assay.
For series [9], the target named is T1, Hyaluronidase (Bos taurus). The series is described as follows: Inhibition of bovine testes hyaluronidase at 170 uM after 30 mins at pH 5 by turbidimetric analysis. The series is classed as protein assay.
Series [10] deals with T1, Hyaluronidase (Bos taurus). The series is described as follows: Inhibition of bovine testes hyaluronidase at 100 uM after 30 mins at pH 5 by turbidimetric analysis. The series is classed as protein assay.
Series [11] concerns the target T1, Hyaluronidase (Bos taurus). The series is described as follows: Inhibition of bovine testes hyaluronidase at 400 uM after 30 mins at pH 5 by turbidimetric analysis. The series is classed as protein assay.
In series [12] the target is T1, Hyaluronidase (Bos taurus). The series is described as follows: Inhibition of bovine testes hyaluronidase at 3800 uM after 30 mins at pH 5 by turbidimetric analysis. The series is classed as protein assay.
The target of series [13] is T1, Hyaluronidase (Bos taurus). The series is described as follows: Inhibition of bovine testes hyaluronidase at 130 uM after 30 mins at pH 5 by turbidimetric analysis. The series is classed as protein assay.
Series [14] addresses T1, Hyaluronidase (Bos taurus). The series is described as follows: Inhibition of bovine testes hyaluronidase at 63 uM after 30 mins at pH 5 by turbidimetric analysis. The series is classed as protein assay.
Series [15] has as its target T1, Hyaluronidase (Bos taurus). The series is described as follows: Inhibition of bovine testes hyaluronidase at 80 uM after 30 mins at pH 5 by turbidimetric analysis. The series is classed as protein assay.
Series [16] has as its target T1, Hyaluronidase (Bos taurus). The series is described as follows: Inhibition of bovine testes hyaluronidase at 2000 uM after 30 mins at pH 5 by turbidimetric analysis. The series is classed as protein assay.
For series [17], the target named is T1, Hyaluronidase (Bos taurus). The series is described as follows: Inhibition of bovine testes hyaluronidase at 150 uM after 30 mins at pH 5 by turbidimetric analysis. The series is classed as protein assay.
A short description of series [18]: Aqueous solubility of the compound in water. The series is classed as physicochemical. A digest of the protocol: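 Turbidity at 600 nm of test compound in DMSO added to citrate–phosphate buffer (pH 5 and pH 7.4), water and BSA (0.2 mg/ml stock), at various concentrations, read against a water reference. Enzyme testing used only concentrations showing no turbidity.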

The subject of series [19] is Streptococcus agalactiae. The series is described as follows: Inhibition of Streptococcus agalactiae 4755 hyaluronidase at 100 uM after 30 mins at pH 5.0 by turbidimetric analysis. An outline of the steps:
(§2)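 SagHyal4755 (2.9 ng) with BSA and hyaluronan (2 mg/ml stock) in citrate–phosphate/NaCl buffer pH 5.0, 3.8% DMSO final, 30 min at 37 °C. Stopped by alkaline 2.5% CTAB, then 20 min at 25 °C. Residual-substrate turbidity read at 600 nm; no-inhibitor sample = 100%, no-enzyme sample = 0% activity. Enzyme-free compound controls were run.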

The subject of series [20] is Streptococcus agalactiae. The series is described as follows: Inhibition of Streptococcus agalactiae 4755 hyaluronidase at 200 uM after 3 hrs at pH 7.4 by turbidimetric analysis. An outline of the steps:
as §1

Series [21] relates to Streptococcus agalactiae. The series is described as follows: Inhibition of Streptococcus agalactiae 4755 hyaluronidase at 200 uM after 30 mins at pH 5.0 by turbidimetric analysis. A digest of the protocol:
as §2

Series [22] relates to Streptococcus agalactiae. The series is described as follows: Inhibition of Streptococcus agalactiae 4755 hyaluronidase at 400 uM after 30 mins at pH 5.0 by turbidimetric analysis. An outline of the steps:
as §2

Structures are written as SMILES. Values after ≈ are worked out from the molar mass of the structure shown. Active and inactive are the calls of the source. No cut-off for these calls is given here.

The IC50 is the concentration that gives 50% inhibition. A low value points to inhibition by little substance. The term inhibition denotes how much of the control response was suppressed. The term solubility denotes how much of the substance goes into solution per volume. Read a low solubility as little dissolved substance. In series [1], `CCCCCCCCCC(=O)n1c(=S)oc2ccccc21` had an IC50 of 25 µM. Moreover, the inhibition result in [2], in series [3], in series [4], in series [5], in series [6] and in series [7] was “inactive” in each case. Further, the inhibition entry in [8], in [9], in [10], in [11], in series [12] and in [13] was “inactive” in each case. In addition, the inhibition result in series [14], in series [15], in series [16] and in series [17] was “inactive” throughout. The compound also registered a solubility in series [18] of 100 µM (≈ 30.5 µg/mL). The inhibition in series [19] came to 41%.

As for `CC(=O)n1c(=O)n(C(C)=O)c2ccccc21`, the inhibition in series [20] was determined as 10%. For the same compound, the inhibition result in series [2], in series [3], in series [4], in series [5], in series [6] and in [7] was “inactive” each time. The inhibition result in series [8], in series [9], in [10], in series [11], in series [12] and in [13] was “inactive” each time. The inhibition entry in series [14], in series [15], in series [16], in series [17] and in series [21] was “inactive” in each case. The amount in solution in series [18] (solubility) came to 200 µM (≈ 43.6 µg/mL).

In turn, `O=C(OCc1ccccc1)n1c(=S)oc2ccccc21` had an IC50 in series [1] of 556 µM. Besides, the inhibition entry in series [2], in series [3], in [4], in [5], in series [6] and in series [7] was “inactive” each time. The inhibition result in series [8], in series [9], in series [10], in series [11], in series [12] and in series [13] was “inactive” in each case. The inhibition result in series [14], in [15], in series [16], in [17] and in [19] was “inactive” each time. In [18], this compound came in with a solubility of 100 µM (≈ 28.5 µg/mL).

As for `COC(=O)c1ccc2oc(=S)n(C(=O)CCc3ccccc3)c2c1`, the IC50 in series [1] is 21 µM. The inhibition result in series [2], in series [3], in series [4], in [5], in [6] and in series [7] was “inactive” in each case. In addition, the inhibition entry in series [8], in series [9], in series [10], in series [11], in series [12] and in series [13] was “inactive” in each case. For the same compound, the inhibition entry in series [14], in series [15], in [16] and in series [17] was “inactive” throughout. The compound further showed a solubility in series [18] of 200 µM (≈ 68.3 µg/mL). This compound yielded an inhibition in [21] of 56%.

In [1], `O=C(c1cccc(Cl)c1)n1c(=S)[nH]c2ccccc21` had an IC50 of 70 µM. Also, the inhibition result in series [2], in series [3], in [4], in [5], in series [6] and in [7] was “inactive” each time. For the same compound, the inhibition result in series [8], in [9], in series [10], in [11], in [12] and in series [13] was “inactive” in each case. The inhibition entry in series [14], in series [15], in [16] and in series [17] was “inactive” each time. Moreover, the solubility in [18] came out at 400 µM (≈ 116 µg/mL). The inhibition in [22] turned out to be 16%.

`O=C(CCCc1ccccc1)n1c(=S)oc2ccccc21` came in with an IC50 in [1] of 19 µM. The inhibition result in series [2], in [3], in series [4], in series [5], in series [6] and in [7] was “inactive” throughout. Also, the inhibition result in [8], in [9], in series [10], in series [11], in series [12] and in series [13] was “inactive” each time. The inhibition entry in [14], in series [15], in series [16] and in [17] was “inactive” throughout. The solubility in [18] turned out to be 100 µM (≈ 29.7 µg/mL). In series [19], this compound returned an inhibition of 47%.

`O=C(CCc1ccccc1)n1c(=S)[nH]c2ccccc21` yielded a concentration for half-maximal inhibition (IC50) in series [1] of 29 µM. In addition, the inhibition entry in [2], in series [3], in series [4], in series [5], in series [6] and in series [7] was “inactive” throughout. The inhibition entry in series [8], in [9], in [10], in series [11], in series [12] and in series [13] was “inactive” each time. Further, the inhibition entry in series [14], in [15], in [16] and in series [17] was “inactive” each time. In [18], this compound had a solubility of 100 µM (≈ 28.2 µg/mL). The inhibition in [19] was determined as 5%.

These data come from ChEMBL document CHEMBL1817567, “Design of benzimidazole- and benzoxazole-2-thione derivatives as inhibitors of bacterial hyaluronan lyase” (Eur J Med Chem, 2011).
